Data on five compounds can be found in PMC9401589 (Chembiochem, 2022).

pIC50: −log10 of the molar value. “Also recorded” adds a separate entry of the source. Where two headings read alike, the source gives them in different places.

Data set [1] concerns DAHP accumulation in A. variabilis cells. The data set is described as follows: DAHP accumulation in treated A. variabilis cells. It counts as cell-based, Anabaena variabilis. The conditions noted are these: 250 μM, after 5 h of cultivation. In outline:
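Anabaena variabilis cells were cultivated for 5 h with 250 μM test compound, alongside untreated control cells. Treated cells were then examined for intracellular DAHP accumulation as an in vivo sign of DHQS inhibition in the shikimate pathway.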

In data set [2] the target is T1, dehydroquinate synthase of Arabidopsis thaliana (AtDHQS) (Arabidopsis thaliana, UniProt Q8VYV7).
T1 sequence (Q8VYV7 59-442): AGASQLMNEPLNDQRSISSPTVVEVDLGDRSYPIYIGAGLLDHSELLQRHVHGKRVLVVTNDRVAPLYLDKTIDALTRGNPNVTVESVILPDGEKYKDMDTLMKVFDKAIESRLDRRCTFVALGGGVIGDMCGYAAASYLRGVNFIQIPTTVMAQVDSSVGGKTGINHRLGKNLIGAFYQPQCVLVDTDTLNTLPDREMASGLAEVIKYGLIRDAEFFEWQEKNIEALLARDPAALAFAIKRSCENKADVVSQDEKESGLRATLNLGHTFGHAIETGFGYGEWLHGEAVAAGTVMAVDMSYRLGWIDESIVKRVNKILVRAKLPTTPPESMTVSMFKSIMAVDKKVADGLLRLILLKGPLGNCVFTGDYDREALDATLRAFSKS
The experiment in a line: DHQS activity assay. It is filed as biochemical.

For data set [3], the target named is T2, DHQS from A. variabilis (AvDHQS) (Trichormus variabilis, UniProt Q3M4V2).
T2 sequence (Q3M4V2 1-363): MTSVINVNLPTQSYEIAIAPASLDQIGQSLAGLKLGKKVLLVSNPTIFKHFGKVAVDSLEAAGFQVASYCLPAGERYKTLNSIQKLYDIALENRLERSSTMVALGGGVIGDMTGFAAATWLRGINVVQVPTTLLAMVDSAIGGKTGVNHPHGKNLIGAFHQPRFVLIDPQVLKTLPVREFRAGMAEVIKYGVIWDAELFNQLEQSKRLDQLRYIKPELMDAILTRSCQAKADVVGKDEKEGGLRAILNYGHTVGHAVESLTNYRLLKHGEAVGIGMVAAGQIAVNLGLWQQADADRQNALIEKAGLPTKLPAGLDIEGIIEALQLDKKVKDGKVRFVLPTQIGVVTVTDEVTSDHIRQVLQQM
The experiment in a line: DHQS activity assay with A. variabilis enzyme. It counts as biochemical, Anabaena variabilis.

In another data set the test system is fish. The conditions noted are these: fish ref 2, 4; cited from earlier work.
Data set [4] has as its system Anabaena variabilis ATCC 29413. The data set is described as follows: Bioactivity assay: growth of A. variabilis in presence of compound. It is filed as cell-based. The conditions noted are these: for cell density (chlorophyll a content) compared to control: 250 μM, four-day cultivation; for concentration at which an effect on growth was visible: after 4 days of cultivation, tested 5-250 µM; for growth inhibition / bioactivity towards A. variabilis: 4 days of cultivation. In outline: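 A. variabilis cultured in suspension with test compound at 250 μM for four days. Chlorophyll a content was then measured as the indicator of cell density and compared with untreated control cultures. Cultures were also inspected visually for growth.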

A further data set concerns A. variabilis. The data set is described as follows: Uptake assay: decrease of compound in supernatant of A. variabilis cultures. It is filed as cell-based, Anabaena variabilis. The conditions noted are these: 250 μM applied; for change of compound amount in supernatant: over 48 h.
The next data set concerns A. thaliana seedlings. The experiment in a line: Seedling growth of A. thaliana. It counts as in vivo, Arabidopsis thaliana. The conditions noted are these: 7 days after germination, compared to control. In outline: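 A. thaliana seedlings were grown with or without test compound and scored 7 days after germination for seedling morphology and root length (n≥18 seedlings). Each treatment was compared with the control by unpaired t-test.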

A short description of data set [5]: Quantification of compound in plant material via GC-MS. It is filed as in vivo, Arabidopsis thaliana.

Usually pIC50 stands for the negative decadic logarithm of the IC50, by convention in mol/L. The low end stands for a large IC50, the high end for a small IC50. Take `C[C@@H](O)[C@@H](O)[C@@H](O)[C@H](O)C(=O)CO` [7dSh (1), 7‐deoxy‐sedoheptulose]: the “DAHP accumulation” value in data set [1] is given as “significantly higher amounts”. In addition, the pIC50 in data set [2] (IC50, AtDHQS, series [b] enzyme preparation) is 4.07; in data set [2] (IC50-value against isolated AtDHQS enzyme, range over both enzyme preparations), 3.84 to 4.07; in data set [2] (IC50 of AtDHQS, approximate, as printed in discussion), roughly 4.00; in data set [3], 4.63. Also, in the data set with fish, the cytotoxic effects result is “little”. Besides, in data set [4], the “cell density (chlorophyll a content) compared to control” value was “significantly reduced”. Moreover, the “concentration at which an effect on growth was visible” value in data set [4] is 5 µM. Further, in the data set with A. variabilis (after 48 h, ESI-MS), the “amount of initially applied substance detected in the supernatant” value is recorded as “about 50%”. For the same compound, the “effect on seedling growth / root length” value with A. thaliana seedlings is “significantly affected the growth and morphology”.
With `C[C@@H](O)[C@H](F)[C@@H](O)[C@H](O)C(=O)CO` [5,7dd5FIh (3)], the “DAHP accumulation” value in data set [1] was “only very small amounts; also recorded: neither result in DAHP accumulation”. In data set [4], the “growth inhibition / bioactivity towards A. variabilis” value is given as “nor in growth inhibition”. In addition, the “change of compound amount in supernatant” value with A. variabilis is given as “depletion”. Moreover, the “effect on seedling growth / root length” value in the data set with A. thaliana seedlings is “no statistical significant differences”.
For `O=C(CO)[C@@H](O)[C@H](O)[C@H](O)[C@H](O)CF` [7d7FSh (2)], the “DAHP accumulation” value in data set [1] is listed as “significantly higher amounts; also recorded: significantly elevated compared to 7dSh (1)”. The pIC50 in data set [2] is 3.70. Further, in data set [4], the “cell density (chlorophyll a content) compared to control” value is “significantly reduced”, the “growth inhibition / bioactivity towards A. variabilis” value is reported as “inhibited growth” and the “concentration at which an effect on growth was visible” value stood at 100 µM. Besides, the “initially applied compound retrieved in the supernatant” value in the data set on A. variabilis (after 24 h) is listed as “none”. Also, the “change of compound amount in supernatant” value in the data set on A. variabilis was “best among all tested compounds”. Also, the “effect on seedling growth / root length” value in the data set with A. thaliana seedlings is “significantly affected the growth and morphology; also recorded: inhibited growth”. Further, in data set [5] (7 d old seedlings), the “medium concentration leading to saturation of intracellular accumulation” value amounted to 130 µM. The “accumulation / import into Arabidopsis seedlings” value in data set [5] (seedlings germinated on media with 7d7FSh (130 or 260 µM)) is given as “comparable range to 7dSh (1)”.
As to `C[C@@H]1O[C@](O)(CO)[C@@H](O)[C@H](O)[C@H]1O` [7dGh (5)], in data set [1], the “DAHP accumulation” value is recorded as “only very small amounts; also recorded: neither DAHP accumulation”. The “relative activity in relation to 7dSh (1) (ratio of IC50 values)” value in data set [2] (IC50 7dSh : IC50 derivative, same enzyme series) was “≈ 0.3”. The “growth inhibition / bioactivity towards A. variabilis” value in data set [4] is “nor inhibitory impact on cell growth”. For the same compound, the “change of compound amount in supernatant” value in the data set with A. variabilis is reported as “slight decrease; also recorded: small decrease”. For the same compound, the “effect on seedling growth / root length” value in the data set with A. thaliana seedlings is reported as “no statistical significant differences”.
With `O=C(CO)[C@@H](O)[C@H](O)[C@H](O)[C@H](O)CO` [Sedoheptulose, reference compound], the “inhibitory effect on AtDHQS” value in data set [2] is reported as “no inhibitory effect”. Also, in data set [2] (AtDHQS, series [a] enzyme preparation, 2.5 µM substrate, 2 nM enzyme, 29 °C), the pIC50 is less than 3.00.
